Drawing on ChEMBL document CHEMBL1145777 (J Med Chem, 2003), this text covers Ratio, Ki and Emax for twelve compounds.

Experiment [1] deals with Kappa-type opioid receptor (Cavia porcellus) (UniProt P41144). As to the kind of experiment: Ratio of binding affinity of Opioid receptor kappa 1 to Opioid receptor mu 1 to Opioid receptor delta 1; kappa:mu:delta = 12:38:1.
Experiment [2] is described as follows: Binding affinity towards Opioid receptor delta 1 from guinea pig brain using [3H]naltrindole as radioligand.
Experiment [3] addresses Kappa-type opioid receptor (Cavia porcellus) (UniProt P41144). Kind of experiment: Ratio of binding affinity of Opioid receptor kappa 1 to Opioid receptor mu 1 to Opioid receptor delta 1; kappa:mu:delta = 15:18:1.
In experiment [4] the target is Kappa-type opioid receptor (Cavia porcellus, UniProt P41144). As to the kind of experiment: Binding affinity towards Opioid receptor kappa 1 from guinea pig brain using [3H]U-69593 as radioligand. The method, boiled down: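 Uses 1 nM [3H]U69,593 with guinea pig brain membrane protein (500 µg), 12 concentrations, 50 mM Tris-HCl pH 7.5, 60 min at 25 °C. Nonspecific binding with 10 µM naloxone. Filters pre-soaked in 0.1% polyethylenimine; bound label counted.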
Chain of Kappa-type opioid receptor (Cavia porcellus, UniProt P41144) (P41144 whole entry): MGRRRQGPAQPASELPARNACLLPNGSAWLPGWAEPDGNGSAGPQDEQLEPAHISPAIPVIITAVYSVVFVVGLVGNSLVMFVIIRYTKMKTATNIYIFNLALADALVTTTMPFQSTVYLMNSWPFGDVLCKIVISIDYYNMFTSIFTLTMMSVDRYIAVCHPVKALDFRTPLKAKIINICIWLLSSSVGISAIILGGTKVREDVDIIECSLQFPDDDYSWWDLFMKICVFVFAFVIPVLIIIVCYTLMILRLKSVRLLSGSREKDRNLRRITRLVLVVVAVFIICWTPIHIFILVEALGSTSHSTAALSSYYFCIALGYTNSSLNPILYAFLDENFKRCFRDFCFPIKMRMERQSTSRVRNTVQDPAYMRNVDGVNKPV

Experiment [5] has as its target Mu-type opioid receptor (Cavia porcellus, UniProt P97266). Kind of experiment: Binding affinity towards Opioid receptor mu 1 from guinea pig brain using [3H]DAMGO as radioligand.
Experiment [6] deals with Kappa-type opioid receptor (Cavia porcellus) (UniProt P41144). Kind of experiment: Ratio of binding affinity of Opioid receptor kappa 1 to Opioid receptor mu 1 to Opioid receptor delta 1; kappa:mu:delta = 10:9:1.
The target is the same in experiment [7]. As to the kind of experiment: Ratio of binding affinity of Opioid receptor kappa 1 to Opioid receptor mu 1 to Opioid receptor delta 1; kappa:mu:delta = 36:14:1.
The target is the same in experiment [8]. As to the kind of experiment: Ratio of binding affinity of Opioid receptor kappa 1 to Opioid receptor mu 1 to Opioid receptor delta 1; kappa:mu:delta = 13:10:1.
Experiment [9] has the same target. As to the kind of experiment: Ratio of binding affinity of Opioid receptor kappa 1 to Opioid receptor mu 1 to Opioid receptor delta 1; kappa:mu:delta = 26:81:1.
Experiment [10] shares this target. Kind of experiment: Ratio of binding affinity of Opioid receptor kappa 1 to Opioid receptor mu 1 to Opioid receptor delta 1; kappa:mu:delta = 12:4:1.
Experiment [11] has the same target. Kind of experiment: Ratio of binding affinity of Opioid receptor kappa 1 to Opioid receptor mu 1 to Opioid receptor delta 1; kappa:mu:delta = 4:3:1.
The target is the same in experiment [12]. Kind of experiment: Ratio of binding affinity of Opioid receptor kappa 1 to Opioid receptor mu 1 to Opioid receptor delta 1; kappa:mu:delta = 45:12:1.
For experiment [13], the target named is Mu-type opioid receptor (Homo sapiens, UniProt P35372). Kind of experiment: Incorporation of [35S]GTP-gamma-S, into CHO membranes expressing human Opioid receptor mu 1. In kind it is functional. A general note: Binding of GTPγS marks nucleotide exchange on a G protein.
Chain of Mu-type opioid receptor (Homo sapiens, UniProt P35372) (P35372 whole entry): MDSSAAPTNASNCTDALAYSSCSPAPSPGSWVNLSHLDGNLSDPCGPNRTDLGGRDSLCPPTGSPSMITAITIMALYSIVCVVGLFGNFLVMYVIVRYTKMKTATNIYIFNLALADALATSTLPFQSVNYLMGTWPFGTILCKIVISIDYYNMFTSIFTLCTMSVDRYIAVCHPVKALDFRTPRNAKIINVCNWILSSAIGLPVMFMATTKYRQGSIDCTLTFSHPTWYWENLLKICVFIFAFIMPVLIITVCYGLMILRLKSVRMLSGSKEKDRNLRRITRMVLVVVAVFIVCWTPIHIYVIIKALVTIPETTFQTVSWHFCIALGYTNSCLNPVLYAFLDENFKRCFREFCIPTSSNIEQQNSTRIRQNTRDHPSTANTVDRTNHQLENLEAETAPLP
Experiment [14] deals with Kappa-type opioid receptor (Cavia porcellus) (UniProt P41144). As to the kind of experiment: Ratio of binding affinity of Opioid receptor kappa 1 to Opioid receptor mu 1 to Opioid receptor delta 1; kappa:mu:delta = 7:3:1.
Experiment [15] deals with Kappa-type opioid receptor (Homo sapiens, UniProt P41145). Kind of experiment: Incorporation of [35S]GTP-gamma-S, into CHO membranes expressing human Opioid receptor kappa 1. In kind it is functional.
Chain of Kappa-type opioid receptor (Homo sapiens, UniProt P41145) (P41145 whole entry): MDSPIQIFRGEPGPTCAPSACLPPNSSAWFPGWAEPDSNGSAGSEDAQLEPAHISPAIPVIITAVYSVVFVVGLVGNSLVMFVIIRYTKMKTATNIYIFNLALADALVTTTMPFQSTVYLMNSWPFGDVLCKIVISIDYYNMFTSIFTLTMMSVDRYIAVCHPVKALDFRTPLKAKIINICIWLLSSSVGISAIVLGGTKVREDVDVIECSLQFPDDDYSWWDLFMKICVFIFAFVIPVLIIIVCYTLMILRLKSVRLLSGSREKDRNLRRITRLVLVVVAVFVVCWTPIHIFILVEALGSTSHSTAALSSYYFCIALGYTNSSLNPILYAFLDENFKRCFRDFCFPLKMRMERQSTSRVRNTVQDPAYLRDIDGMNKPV
For experiment [16], the target named is Kappa-type opioid receptor (Cavia porcellus) (UniProt P41144). As to the kind of experiment: Ratio of binding affinity of Opioid receptor kappa 1 to Opioid receptor mu 1 to Opioid receptor delta 1; kappa:mu:delta = 9:1:1.
The target is the same in experiment [17]. Kind of experiment: Ratio of binding affinity of Opioid receptor kappa 1 to Opioid receptor mu 1 to Opioid receptor delta 1; kappa:mu:delta = 5:3:1.

Chain of Kappa-type opioid receptor (Cavia porcellus) (P41144 whole entry): as the sequence (P41144 whole entry) above
Chain of Mu-type opioid receptor (Cavia porcellus, UniProt P97266) (P97266 whole entry): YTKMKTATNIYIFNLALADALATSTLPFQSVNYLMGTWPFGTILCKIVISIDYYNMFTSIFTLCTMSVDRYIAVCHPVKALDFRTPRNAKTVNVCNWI

`C[C@H]1C2Cc3ccc(NCc4ccccc4)cc3[C@@]1(C)CCN2CC1CC1` (stereo in doubt; 25): in experiment [1], the Ratio worked out at 12.

`C[C@H]1C2Cc3ccc(NCCc4ccccc4)cc3[C@@]1(C)CCN2CC1CC1`: in experiment [2], the Ki (commonly a dissociation constant, usually derived from enzyme kinetics or from competition with a known ligand) was 160 nM. Moreover, in [3], the Ratio turned out to be 15.

`C[C@H]1C2Cc3ccc(Nc4ccc(Cl)cc4)cc3[C@@]1(C)CCN2CC1CC1`: the Ki in experiment [4] was found to be 2.5 nM; in experiment [5], 3 nM. Besides, the Ratio in experiment [6] turned out to be 10.

For `C[C@H]1C2Cc3cc4cc[nH]c4cc3[C@@]1(C)CCN2CC1CC1`, the Ki in [4] is 7 nM; in experiment [5], 18 nM. In addition, the Ratio in experiment [7] is 36.

As for `C[C@H]1C2Cc3ccc(N(C)Cc4ccccc4)cc3[C@@]1(C)CCN2CC1CC1`, the Ki in experiment [2] worked out at 570 nM. Moreover, the Ratio in experiment [8] was 13.

For the compound `C[C@H]1C2Cc3ccc(NCc4ccccc4)cc3[C@@]1(C)CCN2CC1CC1` (single isomer, unassigned; (-)), the Ratio in experiment [9] turned out to be 26.

On to `C[C@H]1C2Cc3ccc(N4CCCCC4)cc3[C@@]1(C)CCN2CC1CC1`, for which the Ki in experiment [2] amounted to 3600 nM; in experiment [5] it was 95 nM. For the same compound, the Ratio in experiment [10] came out at 12.

As to `C[C@H]1C2Cc3ccc(Nc4ccc(C(C)(C)C)cc4)cc3[C@@]1(C)CCN2CC1CC1`, in experiment [11], the Ratio was determined as 4. The values for the Ki in experiment [4] and in experiment [5] were 14 nM and 18 nM, respectively.

Turning to `COc1ccccc1Nc1ccc2c(c1)[C@@]1(C)CCN(CC3CC3)C(C2)[C@@H]1C`, the Ki in experiment [4] is 2.2 nM; in [5] it was 8.5 nM. Further, in [12], the Ratio worked out at 45.

With `CC[C@@]12CCN(CC3CC3)C(C(=O)c3ccc(N)cc31)[C@@H]2C` (single isomer, unassigned; (-)), the Emax (usually the maximal effect, on the per cent scale that the assay sets) in [13] was found to be 10%; in [15] it was 110%. In addition, the Ratio in experiment [14] worked out at 7.

Take `C[C@H]1C2Cc3ccc(Nc4ccc(N(C)C)cc4)cc3[C@@]1(C)CCN2CC1CC1`: the inhibition constant (Ki) in [4] was determined as 8.8 nM; in [5] it was 70 nM. In addition, the Ratio in [16] came out at 9.

In the case of `C[C@H]1C2Cc3ccc(Nc4ccc(Cl)c(Cl)c4)cc3[C@@]1(C)CCN2CC1CC1`, the inhibitory constant (Ki) in experiment [4] came to 5.7 nM; in experiment [5], 8.4 nM. Besides, the Ratio in experiment [17] amounted to 5.
